According to publication PMC4220649 (Blood Cancer Journal, 2014):
“And” between values parts separate entries of the source, which are not always exact repeats. Equal values may be shown once.

Legend:
[1] = tested on: patients with relapsed or refractory MM; conditions: cited from earlier work
[2] = weekly oral ixazomib, relapsed or refractory MM, after multiple dosing; cited from earlier work
20S proteasome = 20S proteasome (Homo sapiens, UniProt P28074); test: Whole blood 20S proteasome activity; type: in vivo; conditions: for Emax / Time to Emax: whole blood 20S; for Maximal 20S proteasome inhibition / Time of maximal 20S proteasome inhibition after administration: whole blood, MTD 2.34 mg/m^2
In short: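 Whole blood was sampled after IV bolus dosing (0.125–3.11 mg/m2) on cycle 1 days 1 and 15. 20S proteasome activity was measured by fluorogenic assay.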

[3] = Urine pharmacokinetics of ixazomib; type: in vivo, human
[4] = day 1, IV 0.125 mg/m^2, n=1, individual value
[5] = day 1, IV 0.25 mg/m^2, n=1, individual value
[6] = day 1, IV 0.5 mg/m^2, n=1, individual value
[7] = day 1, IV 1 mg/m^2, n=1, individual value
[8] = day 15, IV 0.25 mg/m^2, n=1, individual value
[9] = day 15, IV 0.5 mg/m^2, n=1, individual value
[10] = day 15, IV 1 mg/m^2, n=1, individual value
[11] = day 15, IV 3.11 mg/m^2, n=2, individual values

CC(C)C[C@H](NC(=O)CNC(=O)c1cc(Cl)ccc1Cl)B(O)O [ixazomib]
Any-grade drug-related PN, patients ([1]; weekly oral ixazomib in MM): 20% | Drug-related grade 3 PN, patients ([1]; weekly oral ixazomib in MM): 2% | Rate of drug-related AEs in the Skin and subcutaneous tissue disorders System Organ Class ([1]; weekly oral ixazomib, relapsed or refractory MM): 22% | Terminal half-life [2]: 4 to 12 days | Dose dependence of maximal whole blood 20S proteasome inhibition (20S proteasome; 0.125–3.11 mg/m^2): dose-dependent increase | AUE0–168 h (20S proteasome; area under 20S inhibition vs time curve, day 1, IV 1.4 mg/m^2, n=3, mean (±s.d.)): 2000 (±1160) % inhibition/h | Emax (20S proteasome; [4]): 5.15 % inhibition | Time to Emax (20S proteasome; [4]): 0.25 h | Emax (20S proteasome; [5]): 18.5 % inhibition | Time to Emax (20S proteasome; [5]): 0.083 h | Emax (20S proteasome; [6]): 33.2 % inhibition | Time to Emax (20S proteasome; [6]): 0.1 h | Emax (20S proteasome; [7]): 50.5 % inhibition | Time to Emax (20S proteasome; [7]): 0.083 h | Emax (20S proteasome; day 1, IV 1.4 mg/m^2, n=3, mean (±s.d.)): 66.3 (±14.8) % inhibition | Time to Emax (20S proteasome; day 1, IV 1.4 mg/m^2, n=3, median (range)): 0.117 (0.1–0.133) h | Emax (20S proteasome; day 1, IV 1.76 mg/m^2, n=7, mean (±s.d.)): 72.2 (±8.1) % inhibition | Time to Emax (20S proteasome; day 1, IV 1.76 mg/m^2, n=7, median (range)): 0.083 (0.083–0.1) h | Emax (20S proteasome; day 1, IV 2.34 mg/m^2, n=5, mean (±s.d.)): 81.9 (±3.2) % inhibition | Time to Emax (20S proteasome; day 1, IV 2.34 mg/m^2, n=5, median (range)): 0.083 (0.083–0.25) h | Emax (20S proteasome; day 1, IV 3.11 mg/m^2, n=4, mean (±s.d.)): 80.2 (±3.6) % inhibition | Time to Emax (20S proteasome; day 1, IV 3.11 mg/m^2, n=4, median (range)): 0.109 (0.083–0.533) h | Emax (20S proteasome; [8]): 64.3 % inhibition | Time to Emax (20S proteasome; [8]): 0.1 h | Emax (20S proteasome; [9]): 19.2 % inhibition | Time to Emax (20S proteasome; [9]): 0.1 h | Emax (20S proteasome; [10]): 44.4 % inhibition | Time to Emax (20S proteasome; [10]): 0.083 h | Emax (20S proteasome; day 15, IV 1.4 mg/m^2, n=3, mean (±s.d.)): 69.8 (±10.6) % inhibition | Time to Emax (20S proteasome; day 15, IV 1.4 mg/m^2, n=3, median (range)): 0.083 (0.083–0.083) h | Emax (20S proteasome; day 15, IV 1.76 mg/m^2, n=3, mean (±s.d.)): 74.8 (±4.5) % inhibition | Time to Emax (20S proteasome; day 15, IV 1.76 mg/m^2, n=3, median (range)): 0.083 (0.033–0.083) h | Emax (20S proteasome; day 15, IV 2.34 mg/m^2, n=4, mean (±s.d.)): 79.6 (±4.9) % inhibition | Time to Emax (20S proteasome; day 15, IV 2.34 mg/m^2, n=4, median (range)): 0.167 (0.083–0.25) h | Emax (20S proteasome; [11]): 82.3 % inhibition and 85 % inhibition | Time to Emax (20S proteasome; [11]): 0.083 h and 0.117 h | Maximal 20S proteasome inhibition (20S proteasome; day 1): 82% | Time of maximal 20S proteasome inhibition after administration (20S proteasome; day 1): 5 min | Maximal 20S proteasome inhibition (20S proteasome; day 15): 80% | Time of maximal 20S proteasome inhibition after administration (20S proteasome; day 15): 10 min | Fraction of ixazomib excreted unchanged in urine ([3]; 25 patients, days 1 and 15, 0 to 4 h): < 1 % of the administered dose | CL renal ([3]; human, urine, intravenous): < 8.5 mL/min
